Assay outcomes: PubChem BioAssay, The Scripps Research Institute Molecular Screening Center
This is a sample that favours compounds with a hit; in the whole collection about 2.4% have one here.
IMP-1 inh: inhibitors of Pseudomonas aeruginosa IMP-1 metallo-beta-lactamase | AID 1556 | inhibition, % at 5.6 µM | 290,000 tested, 0.45% active | purified IMP-1, nitrocefin hydrolysis, epi-absorbance fluorescence;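 active = inhibition above the mean plus 3 SD of all compounds in the same screening run, cut at about 4.5% in these data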
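System: purified recombinant IMP-1 beta-lactamase. Medium: Zinc- and detergent-supplemented HEPES buffer, pH 7.1. Compound: one 5.6 µM dose […]. Schedule: 15 min preincubation plus 25 min reaction at 25 °C. Technique: Epi-absorbance fluorescence, 480 nm excitation, 530 nm emission.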
M18AAP inhibitor: blocks P. falciparum M18 aspartyl aminopeptidase. AID 1822. 290,000 tested, 1.2% active. recombinant PfM18AAP, H-Glu-NHMec fluorogenic cleavage. inhibition, % at 7.35 µM;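 active = inhibition above the campaign mean inhibition over all tested compounds plus 3 SD, cut at about 28% in these data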
VIM-2 inh: inhibitors of Pseudomonas aeruginosa VIM-2 metallo-beta-lactamase | 290,000 tested, 0.89% active | purified VIM-2, nitrocefin hydrolysis, epi-absorbance fluorescence | inhibition, % at 5.6 µM;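 active = inhibition above the mean of all tested compounds plus 3 SD, cutoff set per screening run, cut at about 7.5% in these data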;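 also: red hydrolysis product quenches plate fluorescence so inhibitors raise well fluorescence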
sPLA2-III inh: Blocks human group III sPLA2 activity; Q9NZ20; QFRET BODIPY PC-A2 liposome hydrolysis, fluorescence; inhibition, % at 12.2 µM; 370,000 tested, 0.56% active;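 active = inhibition above mean plus 3 SD of compounds lying within the high and low control bounds, cut at about 19% in these data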
Target sequence (Q9NZ20 whole entry, looked up): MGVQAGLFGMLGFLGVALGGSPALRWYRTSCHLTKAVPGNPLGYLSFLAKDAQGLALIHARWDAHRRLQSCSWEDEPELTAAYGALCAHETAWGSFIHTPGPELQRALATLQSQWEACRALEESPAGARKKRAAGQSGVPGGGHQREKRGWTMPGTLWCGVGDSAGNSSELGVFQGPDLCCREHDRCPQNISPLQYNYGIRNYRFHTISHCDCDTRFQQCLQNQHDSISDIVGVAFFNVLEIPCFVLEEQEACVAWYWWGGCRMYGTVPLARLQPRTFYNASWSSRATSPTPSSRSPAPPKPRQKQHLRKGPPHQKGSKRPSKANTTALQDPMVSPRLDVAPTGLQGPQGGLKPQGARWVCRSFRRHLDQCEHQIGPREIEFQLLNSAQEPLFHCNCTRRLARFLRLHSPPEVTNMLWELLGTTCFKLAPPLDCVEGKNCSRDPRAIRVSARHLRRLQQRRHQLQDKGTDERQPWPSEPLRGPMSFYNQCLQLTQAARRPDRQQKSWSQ
hGIII sPLA2 conf: human GIII-sPLA2 inhibition, confirmation | 2,000 tested, 34% active | AID 743280 | inhibition, % at 12.2 µM | shares compounds with sPLA2-III inh | recombinant hGIII-sPLA2, BODIPY PC-A2 QFRET fluorescence;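 active = mean inhibition across triplicates above the hit cutoff set in the earlier primary screen, cut at about 19% in these data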
535nm interf: counter-screen for HGIII-sPLA2 inhibitors: 535nm fluorescence interference; shares compounds with sPLA2-III inh; BODIPY FL product fluorescence interference, QFRET; inhibition, % at 12.2 µM; 2,000 tested, 8.5% active; AID 743282;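 active = average inhibition above the solvent-only control mean plus 3 SD, cut at about 6% in these data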
BODIPY interf DR: 535nm optical interference dose response, HGIII-sPLA2 counter-screen. shares compounds with sPLA2-III inh. BODIPY FL product fluorescence interference, cell-free. IC50, µM. 240 tested, under 10 active. AID 743455;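 active = IC50 at or below 10 µM; inactive = IC50 above 10 µM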
A number is an active result.

For O=C(NC1CCCCN(Cc2cccc(C(F)(F)F)c2)C1=O)C1C2CC3CC(C2)CC1C3 (centres undefined) the results were sPLA2-III inh inactive.
`C=CCn1c(C2CCCCC2)n[nH]c1=S` gave IMP-1 inh inactive, M18AAP inhibitor inactive, VIM-2 inh inactive and sPLA2-III inh inactive.
CCC(Sc1nc2ccccc2s1)C(=O)Nc1nnc(C)s1 (centres undefined) was read as IMP-1 inh inactive, M18AAP inhibitor inactive, VIM-2 inh inactive, sPLA2-III inh 19.3, hGIII sPLA2 conf inactive and 535nm interf inactive.
For CN(C)c1ccc(/C=N/NC(=O)c2ccn(C)n2)cc1 the results were IMP-1 inh inactive, M18AAP inhibitor inactive, VIM-2 inh inactive, sPLA2-III inh 20, hGIII sPLA2 conf inactive and 535nm interf inactive.
`O=C(Cc1ccccc1)NCc1n[nH]c(=S)n1-c1ccccc1` gave IMP-1 inh inactive, M18AAP inhibitor inactive, VIM-2 inh inactive and sPLA2-III inh inactive.
Screening COc1cc(C=c2c3ccccc3n3c2cc(-c2ccccc2)[n+]3C)cc(OC)c1OC returned sPLA2-III inh inactive.
Screening C(=N\Nc1nc2ccccc2[nH]1)/c1cccc2cccnc12 returned IMP-1 inh inactive, M18AAP inhibitor inactive, VIM-2 inh inactive, sPLA2-III inh 37, hGIII sPLA2 conf inactive and 535nm interf inactive.
`O=C(O)/C=C/C(=O)NCCc1ccc(Cl)cc1` gave IMP-1 inh inactive, M18AAP inhibitor inactive, VIM-2 inh inactive, sPLA2-III inh 21.8, hGIII sPLA2 conf inactive and 535nm interf inactive.
`COc1cccc(C(=O)NCc2n[nH]c(=S)n2-c2cccc(C)c2)c1` gave IMP-1 inh inactive, M18AAP inhibitor inactive, VIM-2 inh inactive and sPLA2-III inh inactive.
`CCCCNc1c(-c2ccc(SC(C)CC)cc2)nc2ccc(Cl)cn12` (centres undefined) gave sPLA2-III inh 22.6, hGIII sPLA2 conf inactive and 535nm interf inactive.
CC(C)c1cc(C(=O)NNC(=S)NCc2ccco2)c(O)c(C(C)C)c1 was read as IMP-1 inh inactive, M18AAP inhibitor inactive, VIM-2 inh inactive, sPLA2-III inh 51, hGIII sPLA2 conf 57, 535nm interf inactive and BODIPY interf DR inactive.
O=c1[nH]c2ccccc2n2c(C(F)(F)F)nnc12 was read as IMP-1 inh inactive, M18AAP inhibitor inactive, VIM-2 inh inactive, sPLA2-III inh 20, hGIII sPLA2 conf inactive and 535nm interf inactive.
`O=C(c1ccc2c(=O)n(C3CCCC3)c(=S)[nH]c2c1)N1CCN(C2CCCCC2)CC1` gave IMP-1 inh inactive, M18AAP inhibitor inactive, VIM-2 inh inactive and sPLA2-III inh inactive.
For O=C1CN(C(=O)c2ccccc2Cl)c2ccccc2N1 the results were IMP-1 inh inactive, M18AAP inhibitor inactive, VIM-2 inh inactive, sPLA2-III inh 20.5, hGIII sPLA2 conf inactive and 535nm interf inactive.
CN1CN(C)C(c2ccncc2)=C1c1ccncc1 was read as IMP-1 inh inactive, M18AAP inhibitor inactive, VIM-2 inh inactive and sPLA2-III inh inactive.
`Cc1c2n(c3ccccc13)CC/C2=N\O` gave IMP-1 inh inactive, M18AAP inhibitor inactive, VIM-2 inh inactive and sPLA2-III inh inactive.
Screening CC12CC3(C)CC(C)(C1)CC(C(=O)NC(=S)N1CCOCC1)(C2)C3 returned IMP-1 inh inactive, M18AAP inhibitor inactive, VIM-2 inh inactive, sPLA2-III inh 20.1, hGIII sPLA2 conf 22.9 and 535nm interf inactive.
`CCCc1c(C(=O)N/N=C(\C)c2ccccn2)nnn1-c1nonc1N` gave sPLA2-III inh inactive.
`Fc1ccc(NC(=S)NN2CCOCC2)cc1Cl` gave IMP-1 inh inactive, M18AAP inhibitor inactive, VIM-2 inh inactive, sPLA2-III inh 24.7, hGIII sPLA2 conf inactive and 535nm interf inactive.
`O=C(NCCS(=O)(=O)NC1CCCCC1)c1ccc2c(c1)OCO2` gave sPLA2-III inh inactive.
Screening Nc1ccc2c(c1)C(=O)c1cc([N+](=O)[O-])ccc1-2 returned sPLA2-III inh 29.0, hGIII sPLA2 conf inactive and 535nm interf inactive.
`Cc1ccc(S(=O)(=O)/N=C2\C=C(Nc3cccc(C(=O)O)c3)C(=O)c3ccccc32)cc1` gave IMP-1 inh inactive, M18AAP inhibitor inactive, VIM-2 inh inactive and sPLA2-III inh inactive.
`O=C(N/C(=C/c1ccccc1)C(=O)N1CCCCC1)c1ccccc1` gave IMP-1 inh inactive, M18AAP inhibitor inactive, VIM-2 inh inactive and sPLA2-III inh inactive.
For COc1ccc(OC)c(NC(=O)COC(=O)CCCN=C2NS(=O)(=O)c3ccccc32)c1 the results were sPLA2-III inh 20, hGIII sPLA2 conf inactive and 535nm interf inactive.
Screening CN(C)c1ccc(/C=N/NC(N)=S)cc1[N+](=O)[O-] returned IMP-1 inh inactive, M18AAP inhibitor inactive, VIM-2 inh inactive, sPLA2-III inh 21.5, hGIII sPLA2 conf 20.4 and 535nm interf inactive.
COc1cc(OC)c(C2C(C#N)=C(C)NC(C)=C2C#N)c(C(=O)O)c1 was read as IMP-1 inh inactive, M18AAP inhibitor inactive, VIM-2 inh inactive, sPLA2-III inh 24, hGIII sPLA2 conf inactive and 535nm interf inactive.
`Cc1c(Cl)c(C(=O)NNC(=S)Nc2ccccc2)nn1C` gave IMP-1 inh inactive, M18AAP inhibitor inactive, VIM-2 inh inactive, sPLA2-III inh 29, hGIII sPLA2 conf 46, 535nm interf inactive and BODIPY interf DR inactive.
`Cc1ccc(C(C)NC(=S)NC2CCCCC2)cc1C` (centres undefined) gave IMP-1 inh inactive, M18AAP inhibitor inactive, VIM-2 inh inactive, sPLA2-III inh 19.6, hGIII sPLA2 conf inactive and 535nm interf inactive.
`O=C(O)c1cc(O)c2c(c1)[C@H]([C@H]1c3cc(C(=O)O)cc(O)c3C(=O)c3c(O[C@@H]4O[C@H](CO)[C@@H](O)[C@H](O)[C@H]4O)cccc31)c1cccc(OC3O[C@H](CO)[C@@H](O)[C@H](O)[C@H]3O)c1C2=O` (some centres undefined) gave sPLA2-III inh 27, hGIII sPLA2 conf inactive and 535nm interf inactive.
Screening OCCNC(=S)NCCc1ccccc1 returned IMP-1 inh inactive, M18AAP inhibitor inactive, VIM-2 inh inactive, sPLA2-III inh 19.5, hGIII sPLA2 conf inactive and 535nm interf inactive.
`CNC(=S)NNC(=O)c1oc2nc(-c3ccccc3)cc(C)c2c1N` gave IMP-1 inh inactive, M18AAP inhibitor inactive, VIM-2 inh inactive, sPLA2-III inh 25, hGIII sPLA2 conf inactive and 535nm interf inactive.
For Cc1c(Cl)c(C(=O)NNC(=S)Nc2ccc(F)cc2)nn1C the results were IMP-1 inh inactive, M18AAP inhibitor inactive, VIM-2 inh inactive, sPLA2-III inh 34, hGIII sPLA2 conf 41, 535nm interf inactive and BODIPY interf DR inactive.
Screening N=c1c(C(=O)NC2CCCCC2)cc2c(=O)n3ccccc3nc2n1Cc1ccccc1 returned IMP-1 inh inactive, M18AAP inhibitor inactive, VIM-2 inh inactive and sPLA2-III inh inactive.
